Results published in ChEMBL document CHEMBL1142992, “Discovery of diaryl imidazolidin-2-one derivatives, a novel class of muscarinic M3 selective antagonists (Part 1)” (J Med Chem, 2007).
Values belong to the compound of their own block, whether it stands above or below them. The source made the active and inactive calls.

Columns and labels:
[1] = target: T1, Muscarinic acetylcholine receptor M2 (Homo sapiens) (UniProt P08172); assay: Displacement of [3H]N-methyl-scopolamine from human muscarinic M2 receptor expressed in CHO K1 cells at 10 uM; type: cell-based
T1 sequence (whole entry): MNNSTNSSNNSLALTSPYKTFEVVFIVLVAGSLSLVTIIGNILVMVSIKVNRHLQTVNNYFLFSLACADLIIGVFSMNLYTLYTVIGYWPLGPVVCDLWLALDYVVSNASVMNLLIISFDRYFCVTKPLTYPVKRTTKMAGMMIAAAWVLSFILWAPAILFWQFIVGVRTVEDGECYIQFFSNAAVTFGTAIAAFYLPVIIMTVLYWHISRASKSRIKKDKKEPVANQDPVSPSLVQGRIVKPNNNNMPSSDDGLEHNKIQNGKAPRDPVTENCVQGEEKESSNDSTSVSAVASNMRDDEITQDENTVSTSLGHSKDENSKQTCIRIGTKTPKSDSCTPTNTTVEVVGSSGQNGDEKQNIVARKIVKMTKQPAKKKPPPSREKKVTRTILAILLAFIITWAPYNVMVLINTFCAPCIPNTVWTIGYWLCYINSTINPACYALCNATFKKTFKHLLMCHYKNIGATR

[2] = Permeability across human Caco-2 cell membrane; type: ADME, cell-based
Summary of the method: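 Caco-2 monolayers grown 21 days on polycarbonate inserts. Integrity checked by TEER (1000 Ω) and sodium fluorescein leakage. Compound at 50 µM in 1% DMSO applied apically, 2 h at 37 °C. Apical and basolateral samples measured by LC-MS/MS. Papp = CbVb/(C0·A·t).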

[3] = Intrinsic clearance in rat liver microsomes; type: ADME, Microsome
Summary of the method: (§1)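 Human or rat liver microsomes at 0.5 mg/mL final, preincubated with 0.5 µM test compound in phosphate buffer pH 7.4 for 10 min at 37 °C. Clearance reported as mL/min/g liver.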

[4] = Intrinsic clearance in human liver microsomes; type: ADME, Microsome; summary of the method: as §1
[5] = target: T2, Muscarinic acetylcholine receptor M2 (Homo sapiens, UniProt P08172); assay: Displacement of [3H]N-methyl-scopolamine from human muscarinic M2 receptor expressed in CHO K1 cells; type: cell-based
T2 sequence (P08172 whole entry): T1 sequence (whole entry)
Summary of the method: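 Membranes from CHO-K1 cells expressing human M2 receptor, homogenized and stored at -80 °C, resuspended in 50 mM Tris-HCl pH 7.4, 2.5 mM MgCl2, 1 mM EDTA. [3H]-N-methyl scopolamine 0.1-0.3 nM; nonspecific binding with cold N-methyl scopolamine. 10-point curves in duplicate, 60 min at room temperature, filtration through GF/B, scintillation counting.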

Cytochrome P450 3A4 = Cytochrome P450 3A4 (Homo sapiens, UniProt P08684); assay: Inhibition of human CYP3A4 expressed in insect cells; type: ADME
Sequence of Cytochrome P450 3A4 (P08684 whole entry, canonical isoform): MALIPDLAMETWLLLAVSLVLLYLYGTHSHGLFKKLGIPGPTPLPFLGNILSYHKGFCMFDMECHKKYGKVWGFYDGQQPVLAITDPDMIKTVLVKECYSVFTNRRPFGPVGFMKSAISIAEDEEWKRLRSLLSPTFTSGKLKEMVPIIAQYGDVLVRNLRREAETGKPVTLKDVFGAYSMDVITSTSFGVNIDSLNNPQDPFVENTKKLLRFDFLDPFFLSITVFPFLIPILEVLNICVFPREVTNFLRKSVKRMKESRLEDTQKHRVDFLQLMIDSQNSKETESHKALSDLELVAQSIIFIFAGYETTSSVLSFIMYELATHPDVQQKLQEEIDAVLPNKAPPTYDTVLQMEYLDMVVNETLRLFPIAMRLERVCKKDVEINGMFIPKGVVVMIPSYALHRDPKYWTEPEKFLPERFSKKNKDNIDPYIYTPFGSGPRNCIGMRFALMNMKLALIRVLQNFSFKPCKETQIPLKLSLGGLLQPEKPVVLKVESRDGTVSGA
Summary of the method: (§2)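 Insect-cell microsomes expressing human CYP1A2, 2C9, 2C19, 2D6 or 3A4, each with an isoform-specific fluorogenic substrate in 0.35 M potassium phosphate pH 7.4. […] Inhibitor serially diluted; plates prewarmed 10 min at 37 °C. Reaction stopped with acetonitrile/Tris, read by fluorescence. IC50 from nonlinear regression. Positive controls: furafylline, sulfaphenazole, tranylcypromine, quinidine, ketoconazole.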

Cytochrome P450 2C9 = Cytochrome P450 2C9 (Homo sapiens, UniProt P11712); assay: Inhibition of human CYP2C9 expressed in insect cells; type: ADME; summary of the method: as §2
Sequence of Cytochrome P450 2C9 (P11712 whole entry): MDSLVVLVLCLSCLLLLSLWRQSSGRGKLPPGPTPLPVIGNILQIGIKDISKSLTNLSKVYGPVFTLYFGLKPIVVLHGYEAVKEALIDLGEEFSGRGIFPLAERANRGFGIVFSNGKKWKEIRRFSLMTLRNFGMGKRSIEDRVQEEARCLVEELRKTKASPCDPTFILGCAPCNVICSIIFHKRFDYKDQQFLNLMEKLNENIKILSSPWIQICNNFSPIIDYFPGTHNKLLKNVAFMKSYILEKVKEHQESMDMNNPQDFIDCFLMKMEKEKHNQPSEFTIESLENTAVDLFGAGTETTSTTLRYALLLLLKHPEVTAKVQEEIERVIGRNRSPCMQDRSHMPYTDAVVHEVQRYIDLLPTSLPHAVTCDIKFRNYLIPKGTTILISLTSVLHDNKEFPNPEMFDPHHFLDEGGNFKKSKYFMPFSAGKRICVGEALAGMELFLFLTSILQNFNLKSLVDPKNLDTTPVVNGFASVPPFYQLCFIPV

Cytochrome P450 2C19 = Cytochrome P450 2C19 (Homo sapiens, UniProt P33261); assay: Inhibition of human CYP2C19 expressed in insect cells; type: ADME; summary of the method: as §2
Sequence of Cytochrome P450 2C19 (P33261 whole entry): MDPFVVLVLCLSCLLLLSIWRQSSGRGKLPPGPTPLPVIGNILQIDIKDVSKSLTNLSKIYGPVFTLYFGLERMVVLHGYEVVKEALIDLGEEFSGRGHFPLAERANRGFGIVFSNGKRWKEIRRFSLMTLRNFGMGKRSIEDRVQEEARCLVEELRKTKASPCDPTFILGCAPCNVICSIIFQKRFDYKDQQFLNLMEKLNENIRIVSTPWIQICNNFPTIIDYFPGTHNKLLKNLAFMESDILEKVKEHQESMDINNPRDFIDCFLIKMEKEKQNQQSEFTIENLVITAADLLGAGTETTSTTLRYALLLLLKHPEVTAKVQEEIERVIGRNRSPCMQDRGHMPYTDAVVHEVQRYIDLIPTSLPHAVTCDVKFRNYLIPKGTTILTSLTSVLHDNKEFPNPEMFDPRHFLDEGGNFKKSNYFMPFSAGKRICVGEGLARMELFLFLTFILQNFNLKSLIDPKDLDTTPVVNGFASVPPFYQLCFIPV

Cytochrome P450 2D6 = Cytochrome P450 2D6 (Homo sapiens, UniProt P10635); assay: Inhibition of human CYP2D6 expressed in insect cells; type: ADME; summary of the method: as §2
Sequence of Cytochrome P450 2D6 (P10635 whole entry): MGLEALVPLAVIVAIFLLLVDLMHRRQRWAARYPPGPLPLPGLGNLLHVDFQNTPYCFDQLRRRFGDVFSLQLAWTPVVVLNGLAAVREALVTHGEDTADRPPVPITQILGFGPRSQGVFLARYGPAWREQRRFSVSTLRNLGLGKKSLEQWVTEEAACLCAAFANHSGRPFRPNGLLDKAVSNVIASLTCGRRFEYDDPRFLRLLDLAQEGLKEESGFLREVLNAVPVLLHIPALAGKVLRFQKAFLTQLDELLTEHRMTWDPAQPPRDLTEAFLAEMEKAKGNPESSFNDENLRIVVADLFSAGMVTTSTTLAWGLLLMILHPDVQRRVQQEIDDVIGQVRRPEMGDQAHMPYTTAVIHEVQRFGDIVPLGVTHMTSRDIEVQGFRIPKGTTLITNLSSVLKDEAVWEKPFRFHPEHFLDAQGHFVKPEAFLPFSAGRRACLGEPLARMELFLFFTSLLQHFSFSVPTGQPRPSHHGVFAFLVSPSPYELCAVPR

Cytochrome P450 1A2 = target: T3, Cytochrome P450 1A2 (Homo sapiens, UniProt P05177); assay: Inhibition of human CYP1A2 expressed in insect cells; type: ADME; summary of the method: as §2
T3 sequence (P05177 whole entry): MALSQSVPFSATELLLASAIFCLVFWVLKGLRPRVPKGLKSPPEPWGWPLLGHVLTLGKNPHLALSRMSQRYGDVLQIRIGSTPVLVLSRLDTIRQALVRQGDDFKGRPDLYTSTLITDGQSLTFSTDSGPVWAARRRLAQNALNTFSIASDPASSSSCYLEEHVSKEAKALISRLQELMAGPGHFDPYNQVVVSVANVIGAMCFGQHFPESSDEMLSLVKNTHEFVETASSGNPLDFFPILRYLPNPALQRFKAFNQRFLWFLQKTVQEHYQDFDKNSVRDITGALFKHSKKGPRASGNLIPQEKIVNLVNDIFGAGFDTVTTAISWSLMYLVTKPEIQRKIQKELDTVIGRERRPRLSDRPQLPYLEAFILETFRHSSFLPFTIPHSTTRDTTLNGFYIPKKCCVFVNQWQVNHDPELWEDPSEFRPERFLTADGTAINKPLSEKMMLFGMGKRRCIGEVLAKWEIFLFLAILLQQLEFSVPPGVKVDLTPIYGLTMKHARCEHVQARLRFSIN

[6] = target: Muscarinic acetylcholine receptor M3 (Homo sapiens) (UniProt P20309); assay: Displacement of [3H]N-methyl-scopolamine from human muscarinic M3 receptor expressed in CHO K1 cells at 10 uM; type: cell-based
Sequence of Muscarinic acetylcholine receptor M3 (Homo sapiens) (P20309 whole entry, looked up): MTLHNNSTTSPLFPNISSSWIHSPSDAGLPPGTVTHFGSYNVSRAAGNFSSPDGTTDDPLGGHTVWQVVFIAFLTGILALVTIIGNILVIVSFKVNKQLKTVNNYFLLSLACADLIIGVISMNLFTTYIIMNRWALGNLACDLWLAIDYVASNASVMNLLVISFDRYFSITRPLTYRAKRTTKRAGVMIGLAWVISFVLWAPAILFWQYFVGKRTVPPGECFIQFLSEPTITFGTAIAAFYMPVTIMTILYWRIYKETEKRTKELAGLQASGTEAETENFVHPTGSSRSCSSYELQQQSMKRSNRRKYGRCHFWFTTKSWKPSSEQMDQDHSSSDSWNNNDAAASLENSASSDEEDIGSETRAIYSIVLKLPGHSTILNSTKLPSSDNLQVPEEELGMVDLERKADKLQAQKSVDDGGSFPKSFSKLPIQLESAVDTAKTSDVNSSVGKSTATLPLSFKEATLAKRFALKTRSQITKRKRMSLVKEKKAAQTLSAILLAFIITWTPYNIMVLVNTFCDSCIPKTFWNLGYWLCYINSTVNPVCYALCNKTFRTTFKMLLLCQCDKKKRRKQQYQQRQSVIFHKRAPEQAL

[7] = target: T4, Muscarinic acetylcholine receptor M2 (Rattus norvegicus) (UniProt P10980); assay: Antagonist activity at muscarinic M2 receptor in rat left atria assessed as contraction of methacholine-induced relaxation upto 0.1 uM relative to EFS; type: functional
T4 sequence (whole entry): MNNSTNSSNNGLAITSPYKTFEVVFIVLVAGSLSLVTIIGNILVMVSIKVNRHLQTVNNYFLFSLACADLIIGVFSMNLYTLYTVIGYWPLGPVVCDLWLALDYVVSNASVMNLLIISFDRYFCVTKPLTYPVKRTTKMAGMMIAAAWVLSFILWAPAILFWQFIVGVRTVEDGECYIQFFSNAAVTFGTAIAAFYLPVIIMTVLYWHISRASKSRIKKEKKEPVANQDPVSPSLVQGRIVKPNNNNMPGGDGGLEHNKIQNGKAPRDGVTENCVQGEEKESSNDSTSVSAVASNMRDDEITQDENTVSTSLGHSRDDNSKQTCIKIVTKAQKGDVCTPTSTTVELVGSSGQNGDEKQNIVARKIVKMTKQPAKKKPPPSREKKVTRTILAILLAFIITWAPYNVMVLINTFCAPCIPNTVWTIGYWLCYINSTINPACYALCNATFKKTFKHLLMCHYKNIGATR
Summary of the method: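 Female rat left atrium in Krebs-Henseleit at 33 °C, resting tension 0.5 g, eserine 1 µM present. Paced by EFS at 1 Hz, 5 ms pulses, 1.5× threshold voltage to give a stable basal force. Methacholine concentration-response curves run alone or with antagonist at 0.01-0.1 µM. Response read as delta % of basal force of contraction; mean ± SEM, n = 6-7.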

[8] = target: Muscarinic acetylcholine receptor M3 (Rattus norvegicus) (UniProt P08483); settings: filed as antagonist
Sequence of Muscarinic acetylcholine receptor M3 (Rattus norvegicus) (P08483 whole entry, looked up): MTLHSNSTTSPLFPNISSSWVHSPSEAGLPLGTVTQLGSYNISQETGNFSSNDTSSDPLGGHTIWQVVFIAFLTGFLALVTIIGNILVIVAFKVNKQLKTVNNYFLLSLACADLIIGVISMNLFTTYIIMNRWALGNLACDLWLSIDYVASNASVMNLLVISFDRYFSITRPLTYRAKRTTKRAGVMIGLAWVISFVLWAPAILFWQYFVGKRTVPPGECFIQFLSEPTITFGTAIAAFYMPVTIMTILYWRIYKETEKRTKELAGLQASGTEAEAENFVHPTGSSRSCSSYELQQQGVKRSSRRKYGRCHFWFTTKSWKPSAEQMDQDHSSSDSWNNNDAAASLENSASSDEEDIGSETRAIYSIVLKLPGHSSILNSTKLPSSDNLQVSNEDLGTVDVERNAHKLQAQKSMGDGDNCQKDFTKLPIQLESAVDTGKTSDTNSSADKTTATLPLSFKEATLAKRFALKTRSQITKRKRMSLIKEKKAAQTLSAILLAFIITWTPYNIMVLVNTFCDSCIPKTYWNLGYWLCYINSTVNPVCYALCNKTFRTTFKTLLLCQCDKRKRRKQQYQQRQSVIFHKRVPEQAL

inhibition [1]: < 50%
SMILES: O=C1NC(c2ccccc2)(c2ccccc2)CN1C1CCN(Cc2c[nH]cn2)CC1

Ki [5]: 2.27 µM (antagonist)
SMILES: O=C1NC(c2ccccc2)(c2ccccc2)CN1[C@H]1CCN(Cc2ccccc2)C1

Ki [5]: 2.95 µM (antagonist)
SMILES: O=C1NC(Cc2ccccc2)(Cc2ccccc2)CN1C1CCN(Cc2ccccc2)CC1

Ki [5]: 2.92 µM (antagonist)
SMILES: CN1CCC(N2CC(c3ccccc3)(c3ccccc3)NC2=O)CC1

Ki [5]: 0.695 µM (antagonist)
SMILES: COc1cccc(CN2CCC(N3CC(c4ccccc4)(c4ccccc4)NC3=O)CC2)c1

Ki [5]: 0.52 µM (antagonist)
SMILES: CN1C(=O)N(C2CCN(Cc3ccccc3)CC2)CC1(c1ccccc1)c1ccccc1

Papp [2]: > 5 ×10⁻⁶ cm/s
CLint scaled [3]: 4.7 mL/min/g
CLint scaled [4]: 1.1 mL/min/g
SMILES: O=C1NC(c2ccccc2)(c2ccccc2)CN1C1CCN(Cc2ccccc2)CC1

Ki [5]: 0.927 µM (antagonist)
SMILES: O=C1NC(c2ccccc2)(c2ccccc2)CN1C1CCN(Cc2cccs2)CC1

Ki [5]: 0.296 µM (antagonist)
SMILES: O=C1NC(c2ccccc2)(c2ccccc2)CN1C1CCN(Cc2ccc(Cl)cc2)CC1

inhibition [1]: < 50%
SMILES: O=C1NC(c2ccccc2)(c2ccccc2)CN1C1CCN(Cc2cccc(C(F)(F)F)c2)CC1

Activity [7]: inactive
IC50 (Cytochrome P450 3A4): 91.9 µM
Papp [2]: > 5 ×10⁻⁶ cm/s
IC50 (Cytochrome P450 2C9): 7 µM
CLint scaled [3]: 2 mL/min/g
IC50 (Cytochrome P450 2C19): 12.9 µM
CLint scaled [4]: 0.56 mL/min/g
IC50 (Cytochrome P450 2D6): 4.7 µM
IC50 (Cytochrome P450 1A2): > 100 µM
SMILES: O=C1NC(c2ccc(F)cc2)(c2ccc(F)cc2)CN1C1CCN(Cc2ccccc2)CC1

IC50 (Cytochrome P450 3A4): > 100 µM
Papp [2]: < 1 ×10⁻⁶ cm/s
IC50 (Cytochrome P450 2C9): 4.2 µM
CLint scaled [3]: 1.8 mL/min/g
IC50 (Cytochrome P450 2C19): 17.7 µM
CLint scaled [4]: 0.87 mL/min/g
IC50 (Cytochrome P450 2D6): 5.3 µM
IC50 (Cytochrome P450 1A2): > 100 µM
SMILES: O=C1NC(c2ccc(F)cc2)(c2ccc(F)cc2)CN1C1CCN(Cc2cccc(Cl)c2)CC1

inhibition [1]: < 50%
SMILES: N#Cc1cccc(CN2CCC(N3CC(c4ccccc4)(c4ccccc4)NC3=O)CC2)c1

Papp [2]: > 5 ×10⁻⁶ cm/s
CLint scaled [3]: 23.7 mL/min/g
CLint scaled [4]: 2.3 mL/min/g
SMILES: O=C1NC(c2cccs2)(c2cccs2)CN1C1CCN(Cc2ccccc2)CC1

inhibition [1]: < 50%
SMILES: O=C1NC(c2ccccc2)(c2ccccc2)C(=O)N1C1CCN(Cc2ccccc2)CC1

inhibition [1]: < 50%
SMILES: COc1ccccc1CN1CCC(N2CC(c3ccccc3)(c3ccccc3)NC2=O)CC1

Ki [5]: 0.49 µM (antagonist)
SMILES: COc1ccc(CN2CCC(N3CC(c4ccccc4)(c4ccccc4)NC3=O)CC2)cc1

Ki [5]: 0.0822 µM (antagonist)
SMILES: O=C1NC(c2ccccc2)(c2ccccc2)CN1[C@@H]1CCN(Cc2ccccc2)C1

inhibition [1]: < 50%
SMILES: O=C1NC(c2ccccc2)(c2ccccc2)CN1C1CCCN(Cc2ccccc2)C1 (stereo unspecified)

inhibition [1]: < 50%
SMILES: O=C1NC(c2ccccc2)(c2ccccc2)CN1C1CCN(CC2CCCCC2)CC1

inhibition [6]: < 50%
SMILES: O=C(c1cccc(Cl)c1)N1CCC(N2CC(c3ccccc3)(c3ccccc3)NC2=O)CC1

More lines, now with the values behind:

SMILES: COc1ccc(C2(c3ccc(OC)cc3)CN(C3CCN(Cc4ccccc4)CC3)C(=O)N2)cc1
inhibition [1]: < 50%

SMILES: O=C1NC(c2cccs2)(c2cccs2)CN1C1CCN(Cc2cccc(F)c2)CC1
Papp [2]: ≤ 1 ×10⁻⁶ cm/s
CLint scaled [3]: 13.8 mL/min/g
CLint scaled [4]: 0.95 mL/min/g

SMILES: O=C1NC(c2ccccc2)(c2ccccc2)CN1C1CCN(Cc2cccc(OC(F)(F)F)c2)CC1
inhibition [1]: < 50%

SMILES: O=C1NC(c2ccccc2)(C2CCCCC2)CN1C1CCN(Cc2cccc(Cl)c2)CC1 (stereo unspecified)
Ki [5]: 0.515 µM (antagonist)

SMILES: O=C1NC(c2ccc(F)cc2)(c2ccc(F)cc2)CN1C1CCN(Cc2cccc(F)c2)CC1
IC50 (Cytochrome P450 3A4): > 100 µM
Papp [2]: > 5 ×10⁻⁶ cm/s
IC50 (Cytochrome P450 2C9): 7.3 µM
CLint scaled [3]: 1.4 mL/min/g
IC50 (Cytochrome P450 2C19): 17.4 µM
CLint scaled [4]: 0.78 mL/min/g
IC50 (Cytochrome P450 2D6): 12 µM
IC50 (Cytochrome P450 1A2): > 100 µM

SMILES: O=C1NC(c2ccccc2)(c2ccccc2)CN1C1CCN(Cc2cccnc2)CC1
Ki [5]: 0.302 µM (antagonist)

SMILES: O=C1NC(c2ccccc2)(c2ccccc2)CN1C1CC2CCC(C1)N2Cc1ccccc1 (stereo unspecified)
Ki [5]: 0.065 µM (antagonist)

SMILES: O=C1NC(c2ccccc2)(c2ccccc2)CN1C1CCCN(Cc2ccccc2)CC1 (stereo unspecified)
Ki [5]: 0.002 µM (antagonist)

SMILES: O=C1NC(c2ccccc2)(c2ccccc2)CN1C1CCN(Cc2ccccc2Cl)CC1
inhibition [1]: < 50%

SMILES: O=C1NC(c2ccccc2)(c2ccccc2)CN1C1CCN(Cc2cccc(F)c2)CC1
Ki [5]: 0.302 µM (antagonist)

SMILES: O=C1NC(c2ccccc2)(c2ccccc2)CN1C1CCN(Cc2cccc(O)c2)CC1
Ki [5]: 0.0479 µM (antagonist)

SMILES: O=C1NC(c2ccccc2)(c2ccccc2)CN1C1CCN(Cc2cc(Cl)cc(Cl)c2)CC1
inhibition [6]: < 50%

SMILES: O=C1N(C2CCN(Cc3ccccc3)CC2)CC(c2ccccc2)N1Cc1ccccc1 (stereo unspecified)
Ki [5]: 0.629 µM (antagonist)

SMILES: O=C1NC(C2CCCCC2)(C2CCCCC2)CN1C1CCN(Cc2ccccc2)CC1
inhibition [6]: < 50%

SMILES: Cc1ccc(O)c([C@H](CCN(C(C)C)C(C)C)c2ccccc2)c1
pKb [8]: 8.86

SMILES: O=C1OC(c2ccccc2)(c2ccccc2)CN1C1CCN(Cc2ccccc2)CC1
Ki [5]: 0.908 µM (antagonist)

SMILES: C#CCN1CCC(N2CC(c3ccccc3)(c3ccccc3)NC2=O)CC1
inhibition [6]: < 50%

SMILES: Nc1cccc(CN2CCC(N3CC(c4ccccc4)(c4ccccc4)NC3=O)CC2)c1
Ki [5]: 0.182 µM (antagonist)

SMILES: O=C1NC(c2ccccc2)(c2ccccc2)CN1C1CCN(CCOc2ccccc2)CC1
Ki [5]: 0.328 µM (antagonist)

SMILES: O=C1NC(c2ccccc2)(c2ccccc2)CN1C1CCN(c2ccccc2)CC1
inhibition [1]: < 50%

SMILES: O=C1NC(c2ccccc2)(c2ccccc2)CN1C1CCN(CCc2ccccc2)CC1
Ki [5]: 0.411 µM (antagonist)

SMILES: Cc1cccc(CN2CCC(N3CC(c4ccccc4)(C4CCCCC4)NC3=O)CC2)c1 (stereo unspecified)
Ki [5]: 0.166 µM (antagonist)
